The record followed here is ChEMBL document CHEMBL3352023, “C-terminal residue optimization and fragment merging: discovery of a potent Peptide-hybrid inhibitor of dengue protease” (ACS Med Chem Lett, 2014).

SMILES strings stand for the structures. Activity calls are given as the source filed them. The rule behind the calls is not given here. Square brackets hold non-standard residues; d marks the D form. Peptide text beside a SMILES is read from it. * marks the point of attachment. ξ: configuration not given here. Phg = N[C@H](C(=O)O)c1ccccc1; Nva = CCC[C@H](N)C(=O)O; ξPra = C#CCC(N)C(=O)O; Bz = O=C(c1ccccc1)*

Experiment [1] addresses Genome polyprotein (dengue virus type 2) (UniProt P12823). In words: Inhibition of Dengue virus serotype 2 NS2B-NS3 protease at 50 uM by homogeneous fluorimetric assay.
Experiment [2] addresses Prothrombin (Homo sapiens) (UniProt P00734). In words: Inhibition of thrombin (unknown origin) at 25 uM by homogeneous fluorimetric assay.
Experiment [3] addresses Genome polyprotein (West Nile virus) (UniProt P06935). Kind of experiment: Inhibition of West Nile virus […] NS2B-NS3 protease at 50 uM by homogeneous fluorimetric assay. Put shortly:
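WNV NS2B-NS3 protease percent inhibition, homogeneous fluorimetric assay: enzyme 150 nM, inhibitor 50 μM, substrate 50 μM (Km = 212 μM); triplicate, SD below 10%.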

Experiment [4] has as its target Genome polyprotein (dengue virus type 2) (UniProt P12823). Kind of experiment: Competitive inhibition of Dengue virus serotype 2 NS2B-NS3 protease by aprotinin competition fluorescence assay. Put shortly:
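Active-site binding checked by aprotinin competition: fluorescence decrease followed with increasing inhibitor concentration, then aprotinin added to test recovery of fluorescence.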

Experiment [5] concerns the target Genome polyprotein (dengue virus type 2, UniProt P12823). In words: Inhibition of Dengue virus serotype 2 NS2B-NS3 protease by homogeneous fluorimetric assay.
Experiment [6] addresses Genome polyprotein (West Nile virus, UniProt P06935). In words: Inhibition of West Nile virus […] NS2B-NS3 protease by homogeneous fluorimetric assay.

Chain of Genome polyprotein (West Nile virus) (P06935 whole entry): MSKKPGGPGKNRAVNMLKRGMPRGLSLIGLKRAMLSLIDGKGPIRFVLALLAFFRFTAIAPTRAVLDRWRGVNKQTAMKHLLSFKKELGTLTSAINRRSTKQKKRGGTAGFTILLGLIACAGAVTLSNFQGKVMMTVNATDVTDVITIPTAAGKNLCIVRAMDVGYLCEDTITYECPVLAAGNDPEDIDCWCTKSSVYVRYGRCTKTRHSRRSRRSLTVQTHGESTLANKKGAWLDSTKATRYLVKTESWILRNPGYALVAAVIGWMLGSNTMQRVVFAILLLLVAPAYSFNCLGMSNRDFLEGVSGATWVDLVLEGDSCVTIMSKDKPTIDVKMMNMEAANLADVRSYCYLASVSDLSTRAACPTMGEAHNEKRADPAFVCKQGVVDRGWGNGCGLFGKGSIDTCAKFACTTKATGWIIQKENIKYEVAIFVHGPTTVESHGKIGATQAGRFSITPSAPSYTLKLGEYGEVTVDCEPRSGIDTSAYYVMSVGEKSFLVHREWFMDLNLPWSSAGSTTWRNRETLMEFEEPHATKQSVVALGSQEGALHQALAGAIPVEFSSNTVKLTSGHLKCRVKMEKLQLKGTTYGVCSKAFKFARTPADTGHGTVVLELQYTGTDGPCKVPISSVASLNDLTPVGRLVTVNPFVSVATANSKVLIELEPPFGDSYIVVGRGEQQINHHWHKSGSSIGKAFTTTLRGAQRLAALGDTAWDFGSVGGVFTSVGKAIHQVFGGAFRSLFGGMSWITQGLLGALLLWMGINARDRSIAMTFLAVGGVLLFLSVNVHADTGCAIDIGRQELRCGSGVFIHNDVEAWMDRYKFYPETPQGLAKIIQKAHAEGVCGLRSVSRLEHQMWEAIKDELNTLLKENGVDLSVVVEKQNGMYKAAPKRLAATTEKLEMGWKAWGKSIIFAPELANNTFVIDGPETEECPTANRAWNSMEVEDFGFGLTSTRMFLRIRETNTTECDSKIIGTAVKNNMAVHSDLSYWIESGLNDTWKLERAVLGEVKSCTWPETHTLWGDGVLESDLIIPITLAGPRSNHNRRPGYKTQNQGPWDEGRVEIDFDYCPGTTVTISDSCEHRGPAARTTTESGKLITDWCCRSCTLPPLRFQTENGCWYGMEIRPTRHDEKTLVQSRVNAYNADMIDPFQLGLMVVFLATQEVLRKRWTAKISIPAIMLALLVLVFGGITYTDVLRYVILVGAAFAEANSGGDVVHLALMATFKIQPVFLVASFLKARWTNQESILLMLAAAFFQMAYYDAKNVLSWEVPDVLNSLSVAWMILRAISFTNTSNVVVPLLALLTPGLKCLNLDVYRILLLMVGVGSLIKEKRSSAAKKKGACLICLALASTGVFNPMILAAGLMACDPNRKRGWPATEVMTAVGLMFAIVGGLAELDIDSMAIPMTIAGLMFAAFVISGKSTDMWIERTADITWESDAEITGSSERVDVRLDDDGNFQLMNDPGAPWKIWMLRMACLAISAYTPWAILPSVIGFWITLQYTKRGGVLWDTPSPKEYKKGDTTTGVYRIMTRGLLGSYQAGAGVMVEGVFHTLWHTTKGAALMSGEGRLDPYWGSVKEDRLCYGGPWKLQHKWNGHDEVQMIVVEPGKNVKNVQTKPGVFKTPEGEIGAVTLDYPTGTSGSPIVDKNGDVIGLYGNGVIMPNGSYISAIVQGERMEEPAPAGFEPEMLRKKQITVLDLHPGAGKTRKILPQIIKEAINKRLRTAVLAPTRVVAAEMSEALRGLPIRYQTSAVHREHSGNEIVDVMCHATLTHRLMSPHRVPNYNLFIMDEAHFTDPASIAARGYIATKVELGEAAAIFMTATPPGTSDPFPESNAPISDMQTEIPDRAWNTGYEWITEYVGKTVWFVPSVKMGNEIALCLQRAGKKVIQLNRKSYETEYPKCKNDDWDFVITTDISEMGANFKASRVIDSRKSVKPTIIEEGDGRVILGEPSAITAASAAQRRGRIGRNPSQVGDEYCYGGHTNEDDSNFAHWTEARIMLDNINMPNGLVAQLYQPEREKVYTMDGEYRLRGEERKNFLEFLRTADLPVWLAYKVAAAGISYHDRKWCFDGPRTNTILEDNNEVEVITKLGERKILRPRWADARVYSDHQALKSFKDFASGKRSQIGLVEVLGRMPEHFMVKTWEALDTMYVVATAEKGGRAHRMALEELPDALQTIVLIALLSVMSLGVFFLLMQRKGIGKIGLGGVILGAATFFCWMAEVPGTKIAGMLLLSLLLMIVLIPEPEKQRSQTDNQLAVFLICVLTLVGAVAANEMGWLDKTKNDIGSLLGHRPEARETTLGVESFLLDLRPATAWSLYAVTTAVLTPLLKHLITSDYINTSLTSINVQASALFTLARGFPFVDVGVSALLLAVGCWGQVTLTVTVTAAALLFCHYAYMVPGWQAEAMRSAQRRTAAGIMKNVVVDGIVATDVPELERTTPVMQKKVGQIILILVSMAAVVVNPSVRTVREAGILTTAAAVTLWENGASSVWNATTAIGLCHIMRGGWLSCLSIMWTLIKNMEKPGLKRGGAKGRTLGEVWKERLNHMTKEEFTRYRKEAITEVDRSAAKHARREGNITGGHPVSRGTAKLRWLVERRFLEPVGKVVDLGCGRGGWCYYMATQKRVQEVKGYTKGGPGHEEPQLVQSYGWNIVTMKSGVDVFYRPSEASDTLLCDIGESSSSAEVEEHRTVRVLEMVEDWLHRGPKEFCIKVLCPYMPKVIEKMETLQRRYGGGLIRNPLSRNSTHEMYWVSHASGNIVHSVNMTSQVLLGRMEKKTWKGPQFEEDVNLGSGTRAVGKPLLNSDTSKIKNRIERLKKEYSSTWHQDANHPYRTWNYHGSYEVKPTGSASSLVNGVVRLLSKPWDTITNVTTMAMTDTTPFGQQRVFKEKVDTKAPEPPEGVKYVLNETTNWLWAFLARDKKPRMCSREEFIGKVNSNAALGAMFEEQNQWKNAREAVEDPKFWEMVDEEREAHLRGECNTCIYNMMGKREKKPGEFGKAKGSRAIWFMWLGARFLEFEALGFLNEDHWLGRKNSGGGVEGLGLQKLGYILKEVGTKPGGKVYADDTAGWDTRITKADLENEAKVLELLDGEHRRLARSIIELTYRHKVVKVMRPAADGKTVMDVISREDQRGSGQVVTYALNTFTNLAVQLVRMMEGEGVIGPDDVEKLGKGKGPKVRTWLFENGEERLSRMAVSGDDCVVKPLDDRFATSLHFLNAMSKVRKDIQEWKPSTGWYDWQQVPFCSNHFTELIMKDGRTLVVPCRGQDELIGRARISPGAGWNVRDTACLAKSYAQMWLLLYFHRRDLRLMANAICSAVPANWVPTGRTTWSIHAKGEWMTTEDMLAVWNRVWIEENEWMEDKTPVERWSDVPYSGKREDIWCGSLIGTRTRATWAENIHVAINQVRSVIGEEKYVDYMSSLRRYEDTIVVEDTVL
Chain of Genome polyprotein (West Nile virus, UniProt P06935) (P06935 1371-1501 limits assumed): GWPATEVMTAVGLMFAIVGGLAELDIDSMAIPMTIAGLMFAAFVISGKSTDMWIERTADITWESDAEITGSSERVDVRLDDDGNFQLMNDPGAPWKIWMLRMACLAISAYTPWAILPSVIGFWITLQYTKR
Chain of Genome polyprotein (West Nile virus, UniProt P06935) (P06935 1502-2120 limits assumed): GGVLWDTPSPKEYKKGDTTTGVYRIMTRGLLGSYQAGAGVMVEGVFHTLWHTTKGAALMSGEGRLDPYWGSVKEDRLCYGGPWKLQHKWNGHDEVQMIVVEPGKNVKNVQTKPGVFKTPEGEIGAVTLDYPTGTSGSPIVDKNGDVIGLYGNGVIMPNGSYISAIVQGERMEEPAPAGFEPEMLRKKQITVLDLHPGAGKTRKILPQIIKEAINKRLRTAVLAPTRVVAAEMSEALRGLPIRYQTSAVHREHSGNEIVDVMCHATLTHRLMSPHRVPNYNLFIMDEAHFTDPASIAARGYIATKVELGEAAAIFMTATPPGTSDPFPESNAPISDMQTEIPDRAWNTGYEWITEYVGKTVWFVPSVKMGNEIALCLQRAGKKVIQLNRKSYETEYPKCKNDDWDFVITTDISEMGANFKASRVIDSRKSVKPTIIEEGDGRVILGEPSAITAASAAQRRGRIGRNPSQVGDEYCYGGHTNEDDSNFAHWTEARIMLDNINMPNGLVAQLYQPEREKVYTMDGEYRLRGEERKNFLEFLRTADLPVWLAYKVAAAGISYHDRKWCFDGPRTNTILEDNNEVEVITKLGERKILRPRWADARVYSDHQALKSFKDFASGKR

As to `N=C(N)NCCC[C@H](NC(=O)c1ccc(/C=C2\SC(=O)N(C3CCCC3)C2=O)cc1)C(=O)N[C@@H](CCCCN)C(=O)N[C@H](C(N)=O)c1ccccc1`, the inhibition is 99.6% in experiment [1], 9.2% in experiment [2], 98.4% in experiment [3] and “Dose-dependent effect” in experiment [4]. This molecule also came in with an IC50 on Genome polyprotein [5] of 0.6 µM.

For `N=C(N)NCCC[C@H](NC(=O)c1ccccc1)C(=O)N[C@@H](CCCCN)C(=O)N[C@H](C(N)=O)c1ccccc1` (Bz-Arg-Lys-[Phg]-NH2), the inhibition in experiment [1] amounted to 95%; in experiment [3] it was 39.3%. For the same molecule, the inhibition result in experiment [2] is “inactive”. Besides, the 50% inhibitory concentration (IC50) against Genome polyprotein [5] amounted to 3.3 µM; at Genome polyprotein [6], 58 µM. This molecule also displayed a Ki on Genome polyprotein [6] of 49 µM.

In the case of `C#CCC(NC(=O)[C@H](CCCCN)NC(=O)[C@H](CCCNC(=N)N)NC(=O)c1ccccc1)C(N)=O` (stereo partly drawn) (Bz-Arg-Lys-[ξPra]-NH2), the values for the inhibition in experiment [1], in experiment [2] and in experiment [3] were 72.5%, 5.2% and 14.3%, respectively. Further, it took 17.5 µM to reach half-maximal inhibition against Genome polyprotein [5] (IC50).

In the case of `CC(C)C[C@H](NC(=O)[C@H](CCCCN)NC(=O)[C@H](CCCNC(=N)N)NC(=O)c1ccccc1)C(N)=O` (Bz-Arg-Lys-Leu-NH2), the inhibition came out at 63.2% in experiment [1], 5.9% in experiment [2] and 18.4% in experiment [3]. Inhibition against Genome polyprotein [5] was half-maximal at 22.7 µM (IC50).

Take `CC(C)[C@H](NC(=O)[C@H](CCCCN)NC(=O)[C@H](CCCNC(=N)N)NC(=O)c1ccccc1)C(N)=O` (Bz-Arg-Lys-Val-NH2): the values for the inhibition in experiment [1], in experiment [2] and in experiment [3] were 60%, 4.9% and 18.3%, respectively. In addition, inhibition against Genome polyprotein [5] was half-maximal at 28.8 µM (IC50).

In the case of `CC(C)(C)[C@H](NC(=O)[C@H](CCCCN)NC(=O)[C@H](CCCNC(=N)N)NC(=O)c1ccc(/C=C(\C#N)C(=O)NC2CC2)cc1)C(N)=O`, the inhibition in experiment [1] stood at 32.5%; in experiment [2], 5%; in experiment [3], 26.7%. Besides, on Genome polyprotein [5], half-maximal inhibition (IC50) required 57.6 µM.

In the case of `CCC[C@H](NC(=O)[C@H](CCCCN)NC(=O)[C@H](CCCNC(=N)N)NC(=O)c1ccccc1)C(N)=O` (Bz-Arg-Lys-[Nva]-NH2), the inhibition in experiment [1] worked out at 62%; in experiment [3], 8.5%. For the same molecule, the inhibition result in experiment [2] is “inactive”. This molecule also returned an IC50 on Genome polyprotein [5] of 25.2 µM.

As usually defined, the inhibition is the percentage by which the read-out fell short of the control. By IC50 is commonly meant the concentration that inhibits the measured activity by half. The low end stands for greater potency in that assay, the high end for weaker potency in that assay. A word on the Ki: it is a dissociation constant, usually derived from enzyme kinetics or from competition with a known ligand. Read a low Ki as higher affinity.
